# Experimental data published in ChEMBL document CHEMBL1131331, “Structure-activity studies on anticonvulsant sugar sulfamates related to topiramate. Enhanced potency with cyclic sulfate derivatives” (J Med Chem, 1998).
# Assays:
# Rattus norvegicus [1] = species on record: Rattus norvegicus; test: Compound was tested for the effective dose (ED50) for each time point in Rats. 95% confidence limits are given in parentheses 48 Hour; assay type: functional
# Summary of the method: (§1)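 Rat MES time-course study. Compounds are given orally, and block of the hind-limb tonic-extensor seizure induced by corneal electroshock is assessed at each time point. For each time point, the ED50 (mg/kg) is reported with 95% confidence limits.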
# [2] = (§2) Partition coefficient (logP); assay type: physicochemical; conditions: octanol/water
# Summary of the method: (§3)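 Apparent octanol–water partition coefficient D, measured in unbuffered water (pH 7.2–7.6) using an HPLC refractive-index assay. True P is calculated as […], and P7.4 as P/[1 + 10^(7.4 − pKa)], using pKa values from potentiometric titration.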
# [3] = Inhibition concentration by inhibition of carbonic anhydrase from synaptosomes in Rat. 95% confidence limits are given in parentheses.; assay type: subcellular, Brain
# Mus musculus [4] = species on record: Mus musculus; test: Compound was tested for the effective dose (ED50) for each time point in Mice. 95% confidence limits are given in parentheses 24 Hour; assay type: functional
# Summary of the method: (§4)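 Mouse MES time-course study. Compounds are given orally, and hind-limb tonic-extensor block after corneal-electrode shock is scored at each time point. For each time point, the ED50 (mg/kg) is reported with 95% confidence limits.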
# [5] = Pharmacokinetic parameter :The dissociation constant values at 25 degrees C, obtained by potentiometric titration.; assay type: ADME
# [6] = Inhibition concentration by inhibition of carbonic anhydrase from myelin in Rat. 95% confidence limits are given in parentheses.
# Mus musculus [7] = test: Effective dose against maximal electroshock seizures in mice, at 4 hr following oral administration of 10 mg/kg of compound; assay type: functional
# Mus musculus [8] = species on record: Mus musculus; test: Compound was tested for the effective dose (ED50) for each time point in Mice. 95% confidence limits are given in parentheses 2 Hour; assay type: functional
# [9] = Inhibition concentration by inhibition of carbonic anhydrase from kidney in Rat. 95% confidence limits are given in parentheses.
# Mus musculus [10] = species on record: Mus musculus; test: Compound was tested for the effective dose (ED50) for each time point in Mice. 95% confidence limits are given in parentheses 1 Hour; assay type: functional
# [11] = Inhibition concentration by inhibition of carbonic anhydrase from blood in Rat. 95% confidence limits are given in parentheses.
# Rattus norvegicus [12] = species on record: Rattus norvegicus; test: Compound was tested for the effective dose (ED50) for each time point in Rats. 95% confidence limits are given in parentheses 12 Hour; assay type: functional; summary of the method: as §1
# Rattus norvegicus [13] = species on record: Rattus norvegicus; test: Compound was tested for the effective dose (ED50) for each time point in Rats. 95% confidence limits are given in parentheses 16 Hour; assay type: functional; summary of the method: as §1
# Rattus norvegicus [14] = species on record: Rattus norvegicus; test: Compound was tested for the effective dose (ED50) for each time point in Rats. 95% confidence limits are given in parentheses 1 Hour; assay type: functional; summary of the method: as §1
# Rattus norvegicus [15] = species on record: Rattus norvegicus; test: Compound was tested for the effective dose (ED50) for each time point in Rats. 95% confidence limits are given in parentheses 24 Hour; assay type: functional; summary of the method: as §1
# Rattus norvegicus [16] = species on record: Rattus norvegicus; test: Compound was tested for the effective dose (ED50) for each time point in Rats. 95% confidence limits are given in parentheses 4 Hour; assay type: functional; summary of the method: as §1
# [17] = as §2; assay type: physicochemical; conditions: octanol/water; summary of the method: as §3; remark: listed apart in the source
# [18] = pH 7.4 value at pH 7.25; assay type: ADME; summary of the method: as §3
# [19] = as §2; assay type: physicochemical; conditions: octanol/water; summary of the method: as §3; remark: listed apart in the source
# [20] = Pharmacokinetic parameter :log P7.4 log P value at pH 7.4; assay type: physicochemical; conditions: buffer, read-out: Log D7.4; summary of the method: as §3
# Mus musculus [21] = species on record: Mus musculus; test: Compound was tested for the effective dose (ED50) for each time point in Mice. 95% confidence limits are given in parentheses 4 Hour; assay type: functional
# Rattus norvegicus [22] = species on record: Rattus norvegicus; test: Compound was tested for the effective dose (ED50) for each time point in Rats. 95% confidence limits are given in parentheses 2 Hour; assay type: functional; summary of the method: as §1
# [23] = Inhibition concentration by inhibition of carbonic anhydrase from brain in Rat. 95% confidence limits are given in parentheses.
# Mus musculus [24] = species on record: Mus musculus; test: Compound was tested for the effective dose (ED50) for each time point in Mice. 95% confidence limits are given in parentheses 12 hr; assay type: functional; summary of the method: as §4
# Rattus norvegicus [25] = species on record: Rattus norvegicus; test: Compound was tested for the effective dose (ED50) for each time point in Rats. 95% confidence limits are given in parentheses 8 Hour; assay type: functional; summary of the method: as §1
# Mus musculus [26] = test: Activity against maximal electroshock seizures in mice, 4 hr following oral administration of 35 mg/kg of compound; assay type: functional
# Summary of the method: (§5)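 Mouse maximal electroshock seizure test. An electric shock is applied through corneal electrodes, and block of the hind-limb tonic-extensor seizure is scored. Compounds are given orally, usually to 10 mice per group, and tested 4 h after dosing. The result is reported as percent of dosed animals protected at the stated dose.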
# Mus musculus [27] = test: Inhibition of maximal electroshock seizures in mice, 4 hr following 10 mg/kg p.o. administration.; assay type: functional; conditions: route oral; summary of the method: as §5
# [28] = Inhibition concentration by inhibition of carbonic anhydrase from blood in Rat
# [29] = Inhibition concentration by inhibition of carbonic anhydrase from brain in Rat
# [30] = Inhibition concentration by inhibition of carbonic anhydrase from kidney in Rat
# [31] = Inhibition concentration by inhibition of carbonic anhydrase from synaptosomes in Rat
# [32] = Inhibition concentration by inhibition of carbonic anhydrase from myelin in Rat
# Mus musculus [33] = test: Activity against maximal electroshock seizures in mice, 4 hr following oral administration of 75 mg/kg; assay type: functional; summary of the method: as §5
# Mus musculus [34] = test: Activity against maximal electroshock seizures in mice, 4 hr following oral administration of 30 mg/kg of compound; assay type: functional; summary of the method: as §5
# Mus musculus [35] = test: Activity against maximal electroshock seizures in mice, 4 hr following oral administration of 15 mg/kg of compound; assay type: functional; summary of the method: as §5
# Mus musculus [36] = test: Activity against maximal electroshock seizures in mice, 4 hr following oral administration of 18.75 mg/kg of compound; assay type: functional; summary of the method: as §5
# Mus musculus [37] = test: Activity against maximal electroshock seizures in mice, 4 hr following oral administration of 37.5 mg/kg of compound; assay type: functional; summary of the method: as §5
# [38] = Inhibition concentration of the compounds were determined by inhibition of carbonic anhydrase from kidney in Rat. 95% confidence limits are given in parentheses.
# Mus musculus [39] = species on record: Mus musculus; test: Compound was tested for the effective dose (ED50) for each time point in Mice. 95% confidence limits are given in parentheses 16 Hour; assay type: functional; summary of the method: as §4
# [40] = pH 7.4 value at 7.35 pH; assay type: ADME; summary of the method: as §3
# Mus musculus [41] = test: Activity against maximal electroshock seizures in mice, 4 hr following oral administration of 80 mg/kg of compound; assay type: functional; summary of the method: as §5
# Mus musculus [42] = test: Activity against maximal electroshock seizures in mice, 4 hr following oral administration of 40 mg/kg of compound; assay type: functional; summary of the method: as §5
# [43] = pH 7.4 value at 7.61 pH; assay type: ADME; summary of the method: as §3
# Mus musculus [44] = test: Activity against maximal electroshock seizures in mice, 4 hr following oral administration of 300 mg/kg of compound; assay type: functional; summary of the method: as §5
# Mus musculus [45] = test: Compound activity was measured at 4 hr following administration of the oral dosage (perorally) 300 mg/kg in mice, and is reported as percent block at the given dose.; assay type: functional; summary of the method: as §5
# Mus musculus [46] = test: Activity against maximal electroshock seizures in mice, 4 hr following oral administration of 75 mg/kg of compound; assay type: functional; summary of the method: as §5
# Mus musculus [47] = test: Compound activity was measured at 4 hr following administration of the oral dosage (perorally) 5 mg/kg in mice, and is reported as percent block at the given dose.; assay type: functional; summary of the method: as §5
structure (smiles),measurement,setting,value
CC1(C)O[C@@H]2[C@@H](CO[C@@]3(COS(N)(=O)=O)OC(C)(C)O[C@@H]23)O1 [TOPIRAMATE],ED50,Rattus norvegicus [1],> 1000 mg/kg
same,logP,[2],0.5
same,IC50,[3],4840 nM
same,ED50,Mus musculus [4],> 1000 mg/kg
same,pKa,[5],8.66
same,IC50,[6],1360 nM
same,ED50,Mus musculus [7],53 mg/kg
same,ED50,Mus musculus [8],47.6 mg/kg
same,IC50,[9],8350 nM
same,ED50,Mus musculus [10],43.8 mg/kg
same,IC50,[11],8890 nM
same,ED50,Rattus norvegicus [12],34 mg/kg
same,ED50,Rattus norvegicus [13],103 mg/kg
same,ED50,Rattus norvegicus [14],15 mg/kg
same,ED50,Rattus norvegicus [15],153 mg/kg
same,ED50,Rattus norvegicus [16],6.7 mg/kg
same,logP,[17],3.26
same,P7.4,[18],3.31
same,logP,[19],0.53
same,logD,[20],0.51
same,ED50,Mus musculus [21],53.5 mg/kg
same,ED50,Rattus norvegicus [22],16 mg/kg
same,IC50,[23],4550 nM
same,ED50,Mus musculus [24],246 mg/kg
same,ED50,Rattus norvegicus [25],15 mg/kg
CC1(C)O[C@H]2[C@@H]3OS(=O)(=O)O[C@@H]3CO[C@@]2(COS(=O)(=O)N=[N+]=[N-])O1,Block,Mus musculus [26],100%
same,Block,Mus musculus [27],0%
CC(=O)Nc1nnc(S(N)(=O)=O)s1 [ACETAZOLAMIDE],IC50,[28],37 nM
same,IC50,[29],12 nM
same,IC50,[30],650 nM
same,IC50,[31],7 nM
same,IC50,[32],24 nM
CC[C@H]1O[C@@H]2[C@@H](CO[C@@]3(COS(N)(=O)=O)OC(C)(C)O[C@@H]23)O1,Block,Mus musculus [26],10%
same,Block,Mus musculus [33],90%
CC1(C)O[C@@H]2[C@H]3OS(=O)(=O)O[C@H]3CO[C@]2(COS(N)(=O)=O)O1,Block,Mus musculus [34],80%
same,ED50,Mus musculus [7],22 mg/kg
same,Block,Mus musculus [35],30%
CC1(C)O[C@H]2[C@H](O)[C@@H](Cl)CO[C@@]2(COS(N)(=O)=O)O1,Block,Mus musculus [36],50%
same,ED50,Mus musculus [7],24 mg/kg
same,Block,Mus musculus [37],90%
CC1(C)O[C@H]2[C@@H]3OS(=O)(=O)O[C@@H]3CO[C@@]2(COS(N)(=O)=O)O1,Block,Mus musculus [26],100%
same,ED50,Rattus norvegicus [1],18 mg/kg
same,logP,[2],-1.01
same,IC50,[3],21 nM
same,ED50,Mus musculus [4],72 mg/kg
same,pKa,[5],8.51
same,IC50,[6],52 nM
same,ED50,"Mus musculus [8]; Mus musculus, 2 h, read-out: ED50",6.6 mg/kg
same,IC50,[38],130 nM
same,ED50,"Mus musculus [10]; Mus musculus, 1 h, read-out: ED50",8.6 mg/kg
same,IC50,[11],84 nM
same,ED50,Rattus norvegicus [12],1.3 mg/kg
same,ED50,Rattus norvegicus [13],2.5 mg/kg
same,ED50,Rattus norvegicus [14],3.8 mg/kg
same,ED50,Rattus norvegicus [15],2.6 mg/kg
same,ED50,Rattus norvegicus [16],1.7 mg/kg
same,logP,[17],2.44
same,logP,[19],0.42
same,logD,[20],0.38
same,ED50,Rattus norvegicus [22],5.1 mg/kg
same,ED50,Mus musculus [39],50 mg/kg
same,IC50,[23],21 nM
same,ED50,Mus musculus [24],23 mg/kg
same,P7.4,[40],2.42
same,ED50,Rattus norvegicus [25],1 mg/kg
CC1(C)O[C@H]2[C@H](CO[C@]3(COS(N)(=O)=O)OC(C)(C)O[C@H]23)O1,Block,Mus musculus [41],50%
same,ED50,Mus musculus [7],82 mg/kg
same,Block,Mus musculus [42],20%
CCC1(CC)O[C@@H]2[C@@H](CO[C@@]3(COS(N)(=O)=O)OC(C)(C)O[C@@H]23)O1,logP,[2],1.55
same,pKa,[5],8.62
same,P7.4,[43],31.5
same,Block,Mus musculus [33],0%
same,logP,[19],1.52
same,logD,[20],1.5
same,Block,Mus musculus [44],80%
CC(C)(C)OC(=O)N=S1O[C@@H]2[C@@H](CO[C@@]3(COS(N)(=O)=O)OC(C)(C)O[C@@H]23)O1 (stereo partly drawn),Block,Mus musculus [45],40%
CC1(C)O[C@H]2[C@@H]3OS(=O)(=O)O[C@@H]3CO[C@@]2(COS(=O)(=O)n2ccnc2)O1,Block,Mus musculus [27],0%
same,Block,Mus musculus [46],100%
CC1(C)O[C@@H]2[C@@H](CC[C@@]3(COS(N)(=O)=O)OC(C)(C)O[C@@H]23)O1,Block,Mus musculus [26],80%
same,ED50,Mus musculus [7],16.6 mg/kg
same,Block,Mus musculus [47],30%
CCC1(CC)O[C@H]2[C@@H]3OS(=O)(=O)O[C@@H]3CO[C@@]2(COS(N)(=O)=O)O1,Block,Mus musculus [27],0%
same,Block,Mus musculus [46],100%
